Results on four molecules are retold here after ChEMBL document CHEMBL3112561, “Small molecule disruptors of the glucokinase-glucokinase regulatory protein interaction: 2. Leveraging structure-based drug design to identify analogues with improved pharmacokinetic profiles” (J Med Chem, 2014).

pEC50, pIC50: −log10 of the molar value.

A short description of data set [1]: Mean residence time in rat at 10 mg/kg, po. On the set-up: dose 10 mg/kg, route oral. The following applies: in vivo. The format is ADME, organism-based. In a few lines: (§1)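 Oral PK at 10 mg/kg in 1% Tween 80, 2% HPMC, 97% water, […]; mean residence time from plasma profile.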
Data set [2] can be described thus: Oral bioavailability in C57Bl6 mouse at 10 mg/kg. To be noted: in vivo. The data set is classed as ADME, organism-based.
Data set [3] has as its system Plasma. Briefly: Unbound plasma concentration in insulin-resistant db/db mouse at 30 mg/kg, po measured at 6 hrs. The format is ADME, organism-based. On the set-up: dose 30 mg/kg, route oral. To be noted: in vivo. In a few lines:
(§2)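 Fed db/db mice dosed orally (10, 30, 100 mg/kg) in 2% HPMC/1% Tween 80 vehicle, pH 2.2 (MSA), gavaged at 9:00 AM. A 15 μL whole-blood sample taken at 6 h post-dose for drug exposure, reported as unbound plasma concentration.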

Data set [4] deals with Plasma. The experiment in a line: Unbound plasma concentration in insulin-resistant db/db mouse at 100 mg/kg, po measured at 6 hrs. The data set is classed as ADME, organism-based. On the set-up: dose 100 mg/kg, route oral. The following applies: in vivo. In a few lines:
as §2

A short description of data set [5]: Volume of distribution at steady state in C57Bl6 mouse at 2 mg/kg, iv. The data set is classed as ADME, organism-based. On the set-up: dose 2 mg/kg, route intravenous. To be noted: in vivo, read-out: Vdss. The method in brief: (§3)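 Intravenous PK at 2 mg/kg in 100% DMSO; steady-state volume of distribution derived from plasma profile.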
Data set [6] in a line: Oral bioavailability in rat at 10 mg/kg. The data set is classed as ADME, organism-based. To be noted: in vivo.
In data set [7] the test system is Plasma. The experiment in a line: Unbound plasma concentration in insulin-resistant db/db mouse at 10 mg/kg, po measured at 6 hrs. The format is ADME, organism-based. On the set-up: dose 10 mg/kg, route oral. The following applies: in vivo. In a few lines:
as §2

A short description of data set [8]: Volume of distribution at steady state in rat at 2 mg/kg, iv. The data set is classed as ADME, organism-based. On the set-up: dose 2 mg/kg, route intravenous. The following applies: in vivo, read-out: Vdss. The method in brief:
as §3

Data set [9] in a line: Mean residence time in C57Bl6 mouse at 10 mg/kg, po. The format is ADME, organism-based. On the set-up: dose 10 mg/kg, route oral. To be noted: in vivo. The method in brief:
as §1

The subject of data set [10] is Mus musculus. Briefly: Unbound maximum concentration in C57Bl6 mouse at 10 mg/kg, po. The format is ADME, organism-based. On the set-up: dose 10 mg/kg, route oral. To be noted: in vivo.
The subject of data set [11] is Mus musculus. The experiment in a line: Antidiabetic activity in insulin-resistant db/db mouse assessed as reduction of fed blood glucose level at 100 mg/kg, po measured at 6 hrs relative to vehicle-treated control. The format is functional. On the set-up: scale not given: the % may be the effect or the level left.
For data set [12], the system named is Mus musculus. Briefly: Antidiabetic activity in insulin-resistant db/db mouse assessed as reduction of fed blood glucose level at 30 mg/kg, po measured at 6 hrs relative to vehicle-treated control. The format is functional. On the set-up: scale not given: the % may be the effect or the level left.
Data set [13] concerns Mus musculus. Briefly: Antidiabetic activity in insulin-resistant db/db mouse assessed as reduction of fed blood glucose level at 100 mg/kg, po measured at 8 hrs relative to vehicle-treated control. On the set-up: scale not given: the % may be the effect or the level left. The format is functional.
Data set [14] is described as follows: Clearance in rat at 2 mg/kg, iv. On the set-up: dose 2 mg/kg, route intravenous. The data set is classed as ADME, organism-based. The following applies: in vivo.
Data set [15] deals with Mus musculus. The experiment in a line: Unbound maximum concentration in C57Bl6 mouse at 100 mg/kg, po. The data set is classed as ADME, organism-based. On the set-up: dose 100 mg/kg, route oral. To be noted: in vivo.
Data set [16] in a line: Fraction unbound in rat plasma at 10 mg/kg, po by rapid equilibrium dialysis method. The format is ADME, organism-based. On the set-up: dose 10 mg/kg, route oral. The method in brief:
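Plasma fraction unbound measured by rapid equilibrium dialysis.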
(In general: In equilibrium dialysis only unbound substance equilibrates across the membrane.)

The nature of data set [17]: Ratio of EC50 for induction of GK translocation from nucleus to cytoplasm of mouse hepatocytes to ratio of unbound maximum concentration in C57Bl6 mouse. On the set-up: species or system Hepatocyte.
Data set [18] in a line: Intrinsic clearance in human liver microsomes at 1 uM after 30 mins in presence of NADPH. The data set is classed as ADME. To be noted: read-out: CLH. On the technique in general: Liver microsomes are a subcellular fraction often used to study metabolism.
Data set [19] has as its system Liver microsome. The experiment in a line: Drug metabolism in human liver microsomes assessed as oxidation of bicyclic morpholine ring. The format is ADME.
Data set [20] concerns Liver microsome. Briefly: Drug metabolism in rat liver microsomes assessed as oxidation of bicyclic morpholine ring. The format is ADME.
The target in data set [21] is T1, Glucokinase regulatory protein (Mus musculus, UniProt Q91X44).
T1 sequence (Q91X44 whole entry): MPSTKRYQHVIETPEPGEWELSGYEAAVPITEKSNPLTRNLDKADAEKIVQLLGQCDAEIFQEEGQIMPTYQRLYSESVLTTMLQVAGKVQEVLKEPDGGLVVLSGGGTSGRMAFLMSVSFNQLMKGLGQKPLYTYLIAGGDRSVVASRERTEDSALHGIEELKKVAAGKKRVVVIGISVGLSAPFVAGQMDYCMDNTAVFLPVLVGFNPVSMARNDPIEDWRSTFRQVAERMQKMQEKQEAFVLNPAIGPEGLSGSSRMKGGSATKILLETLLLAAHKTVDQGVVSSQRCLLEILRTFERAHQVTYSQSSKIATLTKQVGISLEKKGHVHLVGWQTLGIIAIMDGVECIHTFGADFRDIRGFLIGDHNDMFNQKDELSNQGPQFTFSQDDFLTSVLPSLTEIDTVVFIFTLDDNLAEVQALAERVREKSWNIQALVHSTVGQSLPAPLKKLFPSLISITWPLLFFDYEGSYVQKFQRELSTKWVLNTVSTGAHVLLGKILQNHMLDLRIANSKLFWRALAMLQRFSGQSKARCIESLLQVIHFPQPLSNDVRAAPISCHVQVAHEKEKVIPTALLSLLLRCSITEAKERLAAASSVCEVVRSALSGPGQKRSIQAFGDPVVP
Briefly: Induction of GK translocation from nucleus to cytoplasm of mouse hepatocytes preincubated for 20 mins followed by glucose challenge measured after 40 mins by Hoechst 33342 staining-based assay. The data set is classed as cell-based, Hepatocyte.

Data set [22] deals with Liver microsome. The experiment in a line: Drug metabolism in rat liver microsomes assessed as oxidation of thiophene ring. The data set is classed as ADME.
The nature of data set [23]: Intrinsic clearance in rat liver microsomes at 1 uM after 30 mins in presence of NADPH. The data set is classed as ADME. The following applies: read-out: CLH.
Data set [24] concerns Liver microsome. Briefly: Drug metabolism in human liver microsomes assessed as cleavage of sufonamide. The format is ADME.
In data set [25] the test system is Liver microsome. Briefly: Drug metabolism in rat liver microsomes assessed as cleavage of sufonamide. The data set is classed as ADME.
Data set [26] deals with T2, Glucokinase regulatory protein (Homo sapiens, UniProt Q14397).
T2 sequence (Q14397 whole entry): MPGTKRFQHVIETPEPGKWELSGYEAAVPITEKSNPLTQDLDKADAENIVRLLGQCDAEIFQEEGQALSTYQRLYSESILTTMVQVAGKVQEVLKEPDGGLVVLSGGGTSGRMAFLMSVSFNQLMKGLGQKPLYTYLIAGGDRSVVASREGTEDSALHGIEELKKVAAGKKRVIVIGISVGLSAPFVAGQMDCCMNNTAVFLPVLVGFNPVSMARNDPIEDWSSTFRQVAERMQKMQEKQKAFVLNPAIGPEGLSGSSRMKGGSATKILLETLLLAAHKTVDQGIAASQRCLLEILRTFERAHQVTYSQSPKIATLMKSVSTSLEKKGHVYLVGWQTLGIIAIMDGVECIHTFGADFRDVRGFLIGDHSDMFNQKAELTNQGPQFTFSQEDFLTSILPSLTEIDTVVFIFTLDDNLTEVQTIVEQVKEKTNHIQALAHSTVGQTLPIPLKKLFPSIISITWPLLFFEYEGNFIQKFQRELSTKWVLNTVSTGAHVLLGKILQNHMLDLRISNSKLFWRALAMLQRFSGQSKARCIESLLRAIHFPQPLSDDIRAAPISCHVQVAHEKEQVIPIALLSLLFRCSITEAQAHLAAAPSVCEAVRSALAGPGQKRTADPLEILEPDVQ
The experiment in a line: Inhibition of fluorescein-labeled human GK interaction with biotin-labeled human GKRP incubated for 20 mins prior to addition of fluorescein-labeled GK measured after 2 to 4 hrs by Alpha Screen assay.

Data set [27] deals with Liver microsome. The experiment in a line: Drug metabolism in human liver microsomes assessed as oxidation of thiophene ring. The data set is classed as ADME.

Usually MRT stands for the average time that molecules of a dose stay in the body. By bioavailability is commonly meant the share of a dose that reaches the circulation, judged against a reference dose that is usually intravenous. `CC#C[C@H]1CN(S(=O)(=O)c2ccc(N)nc2)CCN1c1ccc([C@@](C)(O)C(F)(F)F)cc1`: the values for the MRT in [1] and in data set [9] were 4.6 h and 5.3 h, respectively. Moreover, the bioavailability amounted to 39% in data set [2] and 82% in [6]. For the same molecule, the “Cp(f)” value in data set [3] turned out to be 0.24 µM; in data set [4], 0.786 µM; in data set [7], 0.058 µM. Besides, the Vd is 1 L/kg in data set [5] and 1.6 L/kg in [8]. Moreover, the fCmax in data set [10] stood at 0.292 µM.
`CC#C[C@H]1CN(S(=O)(=O)c2ccc(N)nc2)CCN1c1ccc(C(O)(C(F)(F)F)C(F)(F)F)cc1`: the Activity in data set [11] was determined as 60%; in [12], 47%; in [13], 56%. For the same molecule, the figures for the MRT in data set [1] and in [9] were 6.2 h and 9.2 h, respectively. For the same molecule, the figures for the bioavailability in [2] and in data set [6] were 40% and 75%, respectively. Also, the results for the Vd in data set [5] and in [8] were 1.1 L/kg and 3.6 L/kg, respectively. The molecule further had a fCmax in [10] of 0.068 µM.
In general, clearance refers to the rate of elimination divided by the concentration. What is called fraction unbound is free concentration divided by total concentration. Broadly, the pEC50 is the negative decadic logarithm of the EC50, by convention in mol/L. As for `C[C@H]1COCCN1C[C@H]1CN(S(=O)(=O)c2cccs2)CCN1c1ccc([C@@](C)(O)C(F)(F)F)cc1`, the clearance in data set [14] was 68.3 mL/min/kg. This molecule also gave a fCmax in data set [15] of 0.032 µM. The same molecule registered an MRT in [1] of 4.4 h. In data set [16], this molecule had a free fraction (fraction unbound) of 0.037. In addition, the Ratio in data set [17] is recorded as 50. Further, in [18], the microsomal CLint at 1 µM stood at 353 µL/min/mg. In addition, the Drug metabolism entry in data set [19] and in [20] was “Active” throughout. Besides, the bioavailability in data set [6] was determined as 7%. The Vd in data set [8] is 8.3 L/kg. In data set [21], this molecule had a pEC50 of 5.75.
The term pIC50 denotes −log10 of the IC50, conventionally taken in molar units. For `C[C@@](O)(c1ccc(N2CCN(S(=O)(=O)c3cccs3)C[C@@H]2CN2[C@H]3COC[C@@H]2[C@H](O)C3)cc1)C(F)(F)F`, the Drug metabolism entry in data set [22], in data set [24], in [25] and in data set [27] was “Active” in each case. In addition, the microsomal CLint at 1 µM in data set [23] stood at 118 µL/min/mg; in [18] it was 128 µL/min/mg. The molecule also showed a pIC50 in data set [26] of 7.85. Further, the negative-log EC50 (pEC50) in data set [21] was 5.92.
